The record followed here is ChEMBL document CHEMBL4842354, “Synthesis, structure-activity relationships, cocrystallization and cellular characterization of novel smHDAC8 inhibitors for the treatment of schistosomiasis” (Eur J Med Chem, 2021).

pIC50: −log10 of the molar value.

Series [1] concerns the target T1, Histone deacetylase 8 (Schistosoma mansoni, UniProt A5H660).
T1 sequence (A5H660 whole entry): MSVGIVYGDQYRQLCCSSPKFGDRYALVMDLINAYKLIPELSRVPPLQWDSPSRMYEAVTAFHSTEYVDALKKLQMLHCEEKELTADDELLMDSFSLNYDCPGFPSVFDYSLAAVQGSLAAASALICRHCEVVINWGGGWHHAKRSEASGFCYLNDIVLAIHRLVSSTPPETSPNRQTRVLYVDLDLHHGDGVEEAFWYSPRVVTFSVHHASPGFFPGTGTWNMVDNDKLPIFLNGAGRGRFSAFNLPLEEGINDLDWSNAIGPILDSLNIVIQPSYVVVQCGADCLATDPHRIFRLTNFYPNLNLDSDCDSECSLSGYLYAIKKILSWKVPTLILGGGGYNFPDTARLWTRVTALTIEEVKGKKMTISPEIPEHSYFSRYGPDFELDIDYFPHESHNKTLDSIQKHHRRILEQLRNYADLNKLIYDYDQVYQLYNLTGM
Nature of the series: Inhibition of Schistosoma mansoni HDAC8 using Fluor de Lys as substrate incubated for 90 mins by fluorescence method. The method, boiled down: (§1)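 Recombinant smHDAC8 or hHDAC8 (Romier lab) run to Fluor de Lys HDAC8 kit protocol. Substrate H2N-Arg-His-Lys(Ac)-Lys(Ac)-AMC at 50 μM with increasing inhibitor concentrations, 90 min at 37°C. Stop solution holding inhibitor plus trypsin, then 20 min at 37°C to release AMC. Fluorescence read at Ex 355/Em 460 nm.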

In series [2] the target is T2, Histone deacetylase 8 (Homo sapiens, UniProt Q9BY41).
T2 sequence (Q9BY41 whole entry): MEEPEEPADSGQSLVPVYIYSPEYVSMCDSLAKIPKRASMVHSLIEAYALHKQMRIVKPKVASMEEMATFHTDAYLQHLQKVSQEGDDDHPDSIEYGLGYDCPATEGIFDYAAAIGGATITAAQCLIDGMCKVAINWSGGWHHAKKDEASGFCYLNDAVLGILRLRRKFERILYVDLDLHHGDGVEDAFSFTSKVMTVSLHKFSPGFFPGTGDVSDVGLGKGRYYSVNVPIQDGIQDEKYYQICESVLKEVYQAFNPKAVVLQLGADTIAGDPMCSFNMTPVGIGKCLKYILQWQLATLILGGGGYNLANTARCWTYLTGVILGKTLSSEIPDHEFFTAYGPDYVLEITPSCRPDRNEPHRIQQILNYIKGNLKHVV
Nature of the series: Inhibition of human recombinant HDAC8 using H2N-Arg-His-Lys(Ac)-Lys(Ac)-AMC as substrate after 90 mins by fluorescence based micro plate assay.

For series [3], the system named is Schistosoma mansoni. Nature of the series: Antischistosomal activity against Schistosoma mansoni schistosomula at 10 uM incubated for 48 hrs by Alamar Blue assay. The class given is functional. The method, boiled down: (§2)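 S. mansoni newly transformed schistosomula from mechanically transformed cercariae, 100 NTS/well in Medium 199 with 10% FCS, penicillin, streptomycin and rifampicin. Pre-cultured 3 h at 37°C, 5% CO2. Compounds from 20 mM DMSO stocks, final 10 or 20 μM. Alamar Blue added after 48 h exposure, then 24 h more. Resorufin read at Ex 530/Em 590 nm. Live and ethanol-killed larvae as controls; triplicate wells, two biological replicates.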
(Resazurin is reduced to fluorescent resorufin, in cell work by metabolically active cells.)

Series [4] relates to Schistosoma mansoni. Nature of the series: Antischistosomal activity against Schistosoma mansoni schistosomula at 20 uM incubated for 48 hrs by Alamar Blue assay. The class given is functional. The method, boiled down: as §2
The next series concerns HEK293. Nature of the series: Cytotoxicity against human HEK293 assessed as reduction in cell viability at 50 uM measured for 24 hrs by Alamar Blue assay. The class given is cell-based. The settings on record: hek293, 24 h. Put shortly: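 HEK293 cells in DMEM with 10% FCS and 5 mM glutamine at 37°C, 5% CO2, seeded at 1.5×10^3 cells/well. Compounds added at 50 μM. AlamarBlue added after 24 h and incubated a further 21 h. Resorufin fluorescence read at Ex 530/Em 590 nm. Triplicates; daunorubicin positive control.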

Series [5] deals with T3, Histone deacetylase 8 (Homo sapiens) (UniProt Q9BY41).
T3 sequence (whole entry): T2 sequence (Q9BY41 whole entry)
Nature of the series: Inhibition of human recombinant HDAC8 at 1 uM using H2N-Arg-His-Lys(Ac)-Lys(Ac)-AMC as substrate after 90 mins by fluorescence based micro plate assay. The method, boiled down:
as §1

In general, pIC50 refers to the IC50 on a negative log10 scale, so that one unit is a factor of ten. For `COc1ccc(C(=O)NO)cc1NCc1cccc2c1oc1ccccc12`, the negative-log IC50 (pIC50) is 6.35 against Histone deacetylase 8 [1] and 6.07 on Histone deacetylase 8 [2].

Consider `COc1ccc(C(=O)NO)cc1NC(=O)c1cccc2c1/C(=N/O)c1ccccc1-2`, for which the figures for the pIC50 at Histone deacetylase 8 [1] and on Histone deacetylase 8 [2] were 6.49 and 6.82, respectively. Besides, the values for the Activity in the series on Schistosoma mansoni [3], with Schistosoma mansoni [4] and in the series with HEK293 were 98.5%, 96% and 76.6%, respectively.

Regarding `CCOc1ccc(C(C)=O)cc1NC(=O)c1cc(C(=O)NO)ccc1C`, the negative logarithm of the IC50 (pIC50) at Histone deacetylase 8 [1] is 6.68; at Histone deacetylase 8 [2] it was 7.15. Also, the Activity in the series with Schistosoma mansoni [3] is reported as 42.1%; in the series on Schistosoma mansoni [4], 37%; in the series on HEK293, 87.7%.

As to `COc1ccc(C(C)=O)cc1NC(=O)c1cc(C(=O)NO)ccc1C`, the negative logarithm of the IC50 (pIC50) at Histone deacetylase 8 [1] is 6.74; on Histone deacetylase 8 [2] it was 7.05. The figures for the Activity in the series on Schistosoma mansoni [3], with Schistosoma mansoni [4] and in the series on HEK293 were 75.2%, 69.5% and 94.8%, respectively.

In general, inhibition refers to the drop in the measured response relative to a control, in per cent. On to `COc1ccc(C(=O)NO)cc1NC(=O)c1ccc(-c2ccc(F)cc2)cc1Cl`, for which, on Histone deacetylase 8 [1], the negative-log IC50 (pIC50) is 6.49. Further, the inhibition in series [5] came to 48%. Besides, the Activity in the series with Schistosoma mansoni [3] is 74.6%; in the series with Schistosoma mansoni [4], 60.5%; in the series with HEK293, 83.5%.

At Histone deacetylase 8 [1], `CCOc1ccc(C(C)=O)cc1NC(=O)c1cc(C(=O)NO)ccc1OC` showed a pIC50 of 6.48. For the same molecule, the inhibition in series [5] amounted to 61%. The Activity was determined as 64.3% with Schistosoma mansoni [3], 56.7% in the series on Schistosoma mansoni [4] and 59.9% with HEK293.

On Histone deacetylase 8 [1], `COc1ccc(C(=O)NO)cc1NC(=O)c1ccc(OC(C)C)cc1` gave a pIC50 of 6.14. The values for the Activity with Schistosoma mansoni [3], in the series with Schistosoma mansoni [4] and in the series with HEK293 were 72.6%, 56.2% and 93.1%, respectively.

For `COc1ccc(C(=O)NO)cc1NC(=O)c1cccc(OCc2ccccc2)c1`, the pIC50 against Histone deacetylase 8 [1] is 6.21. Moreover, the inhibition in series [5] turned out to be 59%. In addition, the Activity in the series on Schistosoma mansoni [3] turned out to be 61%; in the series with Schistosoma mansoni [4], 56.2%; in the series on HEK293, 95.4%.

Consider `COc1ccc(C(=O)NO)cc1C(=O)Nc1ccc(Cl)cc1Cl`, for which the pIC50 on Histone deacetylase 8 [1] was 6.74. Further, the inhibition in series [5] worked out at 31%. Besides, the values for the Activity in the series on Schistosoma mansoni [3], in the series with Schistosoma mansoni [4] and with HEK293 were 88.2%, 83.4% and 58.3%, respectively.

For the molecule `COc1ccc(C(=O)NO)cc1NC(=O)c1ccc2[nH]c3c(c2c1)CN(C)CC3.Cl`, the pIC50 was 6.70 against Histone deacetylase 8 [1] and 6.54 at Histone deacetylase 8 [2]. Also, the Activity is 98% in the series on Schistosoma mansoni [3], 100% in the series on Schistosoma mansoni [4] and 71.1% in the series on HEK293.

Molecule `O=C(NO)c1ccc(Cl)c(NC(=O)c2ccc(-c3ccc(F)cc3)cc2Cl)c1` gave a pIC50 against Histone deacetylase 8 [1] of 6.55. Also, the inhibition in series [5] was found to be 25%. Moreover, the Activity in the series on Schistosoma mansoni [3] is given as 63.4%; in the series with Schistosoma mansoni [4], 56.6%; with HEK293, 82.2%.

As to `Cc1ccc(C(=O)NO)cc1NC(=O)c1cccc(OCc2ccccc2)c1`, the negative logarithm of the IC50 (pIC50) on Histone deacetylase 8 [1] is 6.35. In series [5], the inhibition is 60%. Further, the Activity in the series on Schistosoma mansoni [3] was 67.3%; with Schistosoma mansoni [4] it was 46.5%; in the series on HEK293 it was 81.4%.

`CCCOc1ccc(C(=O)Nc2cc(C(=O)NO)ccc2OC)cc1` gave a negative-log IC50 (pIC50) at Histone deacetylase 8 [1] of 6.14. Also, in series [5], the inhibition was 66%. The values for the Activity in the series with Schistosoma mansoni [3], with Schistosoma mansoni [4] and in the series with HEK293 were 70.7%, 51.6% and 93.2%, respectively.

As to `COc1ccc(C(=O)NO)cc1C(=O)Nc1ccc2sccc2c1`, the negative logarithm of the IC50 (pIC50) against Histone deacetylase 8 [1] was 6.66; on Histone deacetylase 8 [2], 7.00. The Activity in the series with Schistosoma mansoni [3] stood at 82.1%; with Schistosoma mansoni [4], 77.1%; in the series with HEK293, 95.6%.

For the molecule `COc1ccc(C(=O)NO)cc1C(=O)Nc1ccc(Cl)cc1`, the negative logarithm of the IC50 (pIC50) against Histone deacetylase 8 [1] was 6.51. In addition, the Activity in the series with Schistosoma mansoni [3] was determined as 77.3%; in the series with Schistosoma mansoni [4], 59.2%; in the series on HEK293, 27.5%.

`Cc1ccc(C(=O)NO)cc1NC(=O)c1cccc(OCc2c(Cl)cccc2Cl)c1` gave a pIC50 against Histone deacetylase 8 [1] of 6.28. The inhibition in series [5] stood at 34%. The Activity is recorded as 38.4% in the series on Schistosoma mansoni [3], 22.3% in the series on Schistosoma mansoni [4] and 66.6% in the series on HEK293.

In turn, `COc1ccc(C(=O)Nc2cc(C(=O)NO)ccc2OC)c(OC)c1` gave a negative logarithm of the IC50 (pIC50) on Histone deacetylase 8 [1] of 5.68. For the same molecule, in series [5], the inhibition was 63%. Besides, the Activity in the series on Schistosoma mansoni [3] worked out at 65.3%; in the series with Schistosoma mansoni [4], 66.5%; in the series on HEK293, 88.4%.

On to `O=C(C1CCCCC1)N1CC(=O)N2CCc3ccccc3C2C1` (stereo not drawn) [PRAZIQUANTEL], for which the Activity with Schistosoma mansoni [3] worked out at 92.1%; in the series with Schistosoma mansoni [4] it was 88.9%; in the series on HEK293, 99.3%.

Turning to `COc1ccc(C(=O)NO)cc1NC(=O)c1cccc2cccnc12`, the pIC50 on Histone deacetylase 8 [1] was 6.48; at Histone deacetylase 8 [2], 6.74. Moreover, the Activity stood at 62% in the series on Schistosoma mansoni [3], 40% in the series with Schistosoma mansoni [4] and 77% in the series with HEK293.

In the case of `COc1ccc(C(=O)NO)cc1NC(=O)c1nc2ccccc2[nH]1`, the negative-log IC50 (pIC50) on Histone deacetylase 8 [1] is 6.24. Also, the inhibition in series [5] is 29%. Further, the Activity is on record as 69.5% in the series with Schistosoma mansoni [3], 47.1% in the series on Schistosoma mansoni [4] and 83.5% with HEK293.

Consider `COc1ccc(C(C)=O)cc1NC(=O)c1cc(C(=O)NO)ccc1Cl`, for which the pIC50 on Histone deacetylase 8 [1] was 6.54; on Histone deacetylase 8 [2], 7.05. The figures for the Activity in the series on Schistosoma mansoni [3], with Schistosoma mansoni [4] and in the series on HEK293 were 62.6%, 32.3% and 89.1%, respectively.
